Assay outcomes as filed in PubChem BioAssay.
The list is not random: actives were taken first. Their share in the collection is about 9.4%.
Mdm2-MdmX inh – inhibitors of human Mdm2-MdmX association, primary screen, cell-based, luminescence, split luciferase, SaOS-2, uHTS | inhibition, % at 8 µM | hit rate 3% among 330,000 | SaOS-2 split-luciferase Mdm2/MdmX complementation;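 active = inhibition of at least 50% at 8 µM in the primary screen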
Lmaj promast – Leishmania major promastigote growth inhibition, primary screen; inhibition, % at 10 µM; Leishmania major promastigotes, resazurin fluorescence viability; hit rate 9% among 200,000; in the data active = inhibition above about 50%;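 note: promastigotes grown with compound for 44 hours at 28 °C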
SKKanGAS inh – S. pyogenes SKKanGAS growth inhibitors in kanamycin, primary screen, streptokinase expression inhibitor project, SKKanGAS strain, BacTiter-Glo luminescence. inhibition, % at 7.5 µM. 6 h. hit rate 1.3% among 300,000;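 active = mean replicate score, as percent of positive control median, at least 50; inconclusive = mean below 50 but one replicate at or above 50; inactive = mean and every replicate below 50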;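 note: strain carries kanamycin resistance gene driven by streptokinase promoter and grows in 40 µg/ml kanamycin; loss of luminescence reflects streptokinase promoter inhibition or plain growth inhibition; 0% = median of DMSO wells and 100% = positive control at its reference dose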
CSC inhib – cancer stem cell viability inhibitors, primary screen, luminescence. cancer stem cell-like cells viability. inhibition, % at 7.5 µM. hit rate 1.1% among 300,000. AID 2717, 2010; in the data active = inhibition above about 75%; inconclusive = no clear call, values can overlap the other calls; tested in HMLE shEcad cells
Beta cell apopt – inhibitors of cytokine-induced beta cell apoptosis, primary screen, luminescence; protection from apoptosis, % (no concentration beside the values); hit rate 0.8% among 300,000; INS-1E cytokine-induced death, ATP luminescence, 48 h; percent of positive-control rescue, neutral wells zero;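 active = Every replicate reaches about 75%, or at least half do and their mean reaches it too, limit read from the data; inconclusive = At least half of replicates reach the limit but their mean does not; inactive = Under half of replicates reach the limit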;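 note: 0% = cytokine-treated negative control wells and 100% = positive control rescue; higher means more ATP so stronger rescue from cytokine killing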
T cruzi inh – inhibitors of intracellular T. cruzi growth, primary screen, luminescence, NIH3T3 host cells | T. cruzi beta-gal in NIH3T3, 90 h | inhibition, % (no concentration beside the values) | hit rate 1.4% among 300,000 | AID 1885, 2009;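 active = mean inhibition across valid replicates above about 55%, limit read from the data; inconclusive = mean below that limit but half or more replicates reach it; inactive = mean below it, under half of replicates reach it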;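 note: signal also drops with host cell toxicity which is not excluded here; 0% = plate median of DMSO wells and 100% = zero luminescence signal; higher percent means less beta-gal luminescence so fewer parasites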
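Incubation – ≥90 h infection period, 3 h prior cell attachment · System – NIH/3T3 fibroblasts plus reporter T. cruzi · Doses – compound pinned at 50 nL/well, DMSO · Read-out basis – percent inhibition of parasite-derived β-gal signal · Signal – luminescent β-galactosidase signal after 60 min lysis · Also added – 5000 T. cruzi trypomastigotes/well · Medium – Low-serum DMEM with 2% FBS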
Mdm2-MdmX conf – Mdm2-MdmX complex disruptors, retested hits, confirmation, luminescence, single concentration. shares compounds with Mdm2-MdmX inh. Mdm2-MdmX binding, luminescent assay. inhibition, % at 8 µM. hit rate 55% among 10,000; in the data active = inhibition above about 40%
FLuc counter – full-length luciferase signal inhibition, confirmation, counter-screen for Mdm2/MdmX interaction inhibitor project, cell-based, single concentration, SaOS-2; shares compounds with Mdm2-MdmX inh; SaOS-2 full-length luciferase counterscreen, luminescence; inhibition, % at 8 µM; hit rate 77% among 6,200;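 active = mean inhibition at 8 µM reaching about 37%, which flags the compound as non-specific, limit read from the data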;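 note: p53-null SaOS-2 cells with luciferase driven by a doxycycline-inducible promoter; compound on cells about two nights before reading with doxycycline added after day one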
The depositor's hits bear a star; ? = inconclusive; / = no result given.

SMILES | Mdm2-MdmX inh | Lmaj promast | SKKanGAS inh | CSC inhib | Beta cell apopt | T cruzi inh | Mdm2-MdmX conf | FLuc counter
COc1ccc(-c2cc(C)no2)cc1S(=O)(=O)N(C)c1cccc(C)c1 | 9 | / | -5 | -3 | -5 | 21 | / | /
Clc1ccc(-c2c[n+](Cc3ccc(Cl)cc3Cl)c3n2CCCCC3)cc1 | 38 | / | 5 | 9 | 52 | 15 | / | /
O=c1c(Cl)c(N2CCCCC2)cnn1-c1nc2ccccc2[nH]1 | 52* | 60* | 27 | 12 | 42 | 5 | 56* | 63*
COc1cc(OC)cc(-c2nnc(NC(=O)CCS(=O)(=O)c3ccc(F)cc3)o2)c1 | 59* | / | ? | 21 | -3 | -4 | 55* | 65*
COc1ccc(NC(=O)c2ccccc2-c2ccc(C(F)(F)F)cc2)cc1S(=O)(=O)N1CCOCC1 | 16 | -1 | -1 | / | 7 | 1 | / | /
Cc1noc(C)c1C(=O)Nc1nc(C23CC4CC(CC(C4)C2)C3)cs1 | 36 | -6 | 9 | 2 | 28 | 15 | / | /
Cc1onc(-c2ccccc2)c1C(=O)O/N=C(\N)c1ccc([N+](=O)[O-])o1 | 42 | / | 7 | 17 | 3 | 45 | / | /
Cc1ccc(C(=O)c2cc([N+](=O)[O-])ccc2N2CCOCC2)cc1C | 51* | -1 | 0 | 67 | -4 | -51 | 61* | 60*
COc1ccc(S(=O)(=O)n2cccc2)c(OC)c1 | 9 | / | -3 | 42 | 2 | -10 | / | /
CN(C)CCCN(Cc1cc2cc3c(cc2[nH]c1=O)OCO3)C(=S)Nc1cccc(Cl)c1 | 59* | 93* | -4 | / | -6 | 20 | 29 | /
COc1ccc(NC(=S)NC(=O)C2CCC2)cc1 | 12 | / | -7 | 7 | -1 | -16 | / | /
CCN1CCc2c(sc(NC(=O)c3ccc(S(=O)(=O)N(CC)c4ccccc4)cc3)c2C(N)=O)C1 | 37 | / | 2 | 5 | -4 | 18 | / | /
Cc1ccc(-c2csc(NC(=S)NC(=O)/C=C/c3ccco3)n2)cc1 | 59* | -2 | -1 | 71 | 5 | -45 | 51* | 59*
C=CC[C@@H](CC(=O)N[C@@H](CO)Cc1ccccc1)C(=O)N[C@@H](COC(=O)[C@@H](CC=C)Cc1ccc(F)cc1)Cc1c[nH]c2ccccc12 | 48 | / | / | 8 | 0 | / | / | /
O=C(Nc1cccc(/C=C/c2ccccn2)c1)c1ccc(-n2cncn2)c([N+](=O)[O-])c1 | 62* | / | 8 | 28 | / | 38 | 38 | /
CC1(C)Cc2ccccc2-c2nnc(-c3ccccn3)n21 | -37 | -2 | 0 | -24 | -1 | -4 | / | /
CCOc1cccc2sc(N(CCN(C)C)C(=O)c3cc4ccccc4cc3OC)nc12 | 69* | / | 7 | 33 | 7 | 21 | 28 | /
O=C(O)c1cc([N+](=O)[O-])ccc1NCCc1ccccc1 | -5 | / | 5 | -5 | -3 | 5 | / | /
C#CCOCCOCCOCCNc1nc(N2CCN(C(=O)CCCCCCCCCCNC(=O)Cn3cc(C[C@@H](C)O)nn3)CC2)nc(N2CCN(C(=O)CCCCCCCCCCNC(=O)[C@@H]([C@H](C)O)n3cc(C)nn3)CC2)n1 | 54* | / | / | 158* | 52 | / | 18 | /
CC(=O)Nc1ccc2nc3c(=O)n(C)c(=O)n(C)c3nc2c1 | -11 | / | 1 | -1 | / | -5 | / | /
C[C@H](CO)N1C[C@H](C)[C@@H](CN(C)C(=O)Nc2ccc(C(F)(F)F)cc2)Oc2ccc(NC(=O)Nc3ccc(C(F)(F)F)cc3)cc2C1=O | 65* | / | / | / | -25 | / | -21 | /
CC[C@]12c3[nH]c4ccc(Cl)cc4c3CCN1C(=O)[C@@H](CC(=O)NCC13CC4CC(CC(C4)C1)C3)C[C@@H]2C(=O)N1CCN(C(=O)C2CC2)CC1 | 62* | / | / | / | / | / | 52* | 53*
CCCCNc1c(-c2ccc(OC)c(Sc3ccc(OC)cc3)c2)nc2ccccn12 | 94* | / | ? | 101* | / | 44 | 40 | 65*
COc1ccc(-c2cc(-c3cccnc3)c(C#N)c(N)n2)cc1 | 73* | / | 0 | 8 | -1 | 0 | 9 | /
Cc1ccc(C(=O)N2CCCC(C(=O)c3ccc(Oc4ccccc4)cc3)C2)cn1 (stereo not given) | 13 | 3 | 9 | 18 | 2 | 6 | / | /
SMILES | Mdm2-MdmX inh | Lmaj promast | SKKanGAS inh | CSC inhib | Beta cell apopt | T cruzi inh | Mdm2-MdmX conf | FLuc counter
CC(=O)c1c(C)[nH]c(C(=O)CSc2nnc(-c3ccccc3)n2Cc2ccc3c(c2)OCO3)c1C | 77* | -2 | 10 | 2 | -3 | -21 | 30 | /
CCCC(=O)Nc1ccc(C(=O)NNC(=S)NC(=O)c2ccc(Br)o2)cc1 | 17 | -3 | 27 | 17 | / | -12 | / | /
Cc1ccc(NC(=O)c2cc3c(=O)oc4ccccc4c3s2)nc1 | 63* | -6 | -8 | -2 | -2 | -8 | -1 | /
N#Cc1nc(Cc2cccc3ccccc23)oc1NCCCN1CCOCC1 | 16 | 20 | -6 | -8 | 3 | 29 | / | /
CCC(Oc1ccccc1)C(=O)Nc1nnc(S(=O)(=O)N2CCCC2)s1 (stereo not given) | 0 | / | 3 | 1 | -8 | 3 | / | /
CN(C)S(=O)(=O)c1ccc(N2CCCC2)c(C(=O)NNC(=O)c2ccccc2)c1 | 17 | / | / | -12 | -1 | / | / | /
O=C(NCc1ccncc1)c1cccc(S(=O)(=O)NCc2ccccc2)c1 | 27 | / | -11 | -19 | -2 | -2 | / | /
CS(=O)(=O)N1N=C(c2cccs2)CC1c1ccccc1O (stereo not given) | 18 | -4 | -4 | -11 | -2 | -16 | / | /
Cc1cc(NCc2ccccn2)n2nc(C)c(-c3ccc(Cl)cc3)c2n1 | 61* | / | 81* | 77* | 39 | / | 21 | /
COCCCNC(=O)C[C@H]1C[C@H](C(=O)N2CCOCC2)[C@@]2(C)c3[nH]c4cc(CCC(=O)N(C)C)ccc4c3CCN2C1=O | 64* | / | / | / | / | / | -24 | /
O=C(c1ccc([N+](=O)[O-])o1)N1CCN(c2nc3c(Cl)cccc3s2)CC1 | 56* | / | 9 | -6 | / | 59* | 43* | 65*
Cc1ccc(CNC(=O)Cc2ccc(-c3ccccc3)cc2)cc1 | 58* | 2 | -1 | -13 | 4 | -113 | 61* | 73*
CCc1nnc(NC(=O)CSc2nnc3c(C)cc4c(C)ccc(C)c4n23)s1 | 60* | -8 | -3 | 64 | 4 | -23 | 65* | 58*
C[C@]12c3[nH]c4ccc(Cl)cc4c3CCN1C(=O)[C@@H](CC(=O)NCC13CC4CC(CC(C4)C1)C3)C[C@@H]2C(=O)N1CCCCC1 | 74* | / | / | / | / | / | 39 | /
